Reference: ChEMBL document CHEMBL1159085, “Proteasome inhibition in human breast cancer cells with high catechol-O-methyltransferase activity by green tea polyphenol EGCG analogs” (Bioorg Med Chem, 2010)
The source made the active and inactive calls. No cut-off for these calls is given here.

Key:
[1] = Inhibition of chymotrypsin like activity of proteasome; assay type: subcellular
MDA-MB-231 [2] = assay: Antiproliferative activity against human MDA-MB-231 cells with high catechol-O-methyltransferase activity at 25 uM after 24 hrs by MTT assay; assay type: functional; details: for inhibition at 25 µM: MDA-MB-231, 24 h
Summary of the method: (§1)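 MDA-MB-231 cells were grown in RPMI 1640 with 10% FBS, 100 units/ml penicillin and 100 μg/ml streptomycin at 37°C and 5% CO2. Triplicate wells were exposed to 25 or 50 μM compound for 24 h. MTT (1 mg/ml) was then added for 3 h at 37°C, and the formazan was dissolved in DMSO after the medium was removed.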

MDA-MB-231 [3] = assay: Inhibition of chymotrypsin like activity of 20S proteasome in human MDA-MB-231 cells assessed as cleavage of Suc-LLVY-AMC substrate after 2 hrs by fluorogenic assay; assay type: cell-based
Summary of the method: (§2)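 Crude MDA-MB-231 cell extract (5.7 μg) was used as the source of 26S proteasome. It was incubated with compound at a range of concentrations, or with solvent, plus 20 μM Suc-LLVY-AMC in 20 mM Tris-HCl, pH 7.5, for 2 h at 37°C. Chymotrypsin-like activity was read by fluorescence at 355 nm excitation and 460 nm emission.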

MDA-MB-231 [4] = assay: Antiproliferative activity against human MDA-MB-231 cells with high catechol-O-methyltransferase activity at 50 uM after 24 hrs by MTT assay; assay type: functional; summary of the method: as §1
MDA-MB-231 [5] = assay: Antiproliferative activity against human MDA-MB-231 cells at 25 to 50 uM after 24 hrs by MTT assay; assay type: functional; summary of the method: as §1
MDA-MB-231 [6] = assay: Inhibition of chymotrypsin like activity of 20S proteasome in COMT inhibitor 3,5-dinitrocatechol pretreated human MDA-MB-231 cells lysates with high catechol-O-methyltransferase activity assessed as cleavage of Suc-LLVY-AMC substrate at 10 uM after 2 hrs by fluorogenic assay; assay type: cell-free
Summary of the method: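 MDA-MB-231 cell extract (5.7 μg) was pre-treated with 10 μM 3,5-dinitrocatechol for 20 min. Compound and 20 μM Suc-LLVY-AMC were then added in 20 mM Tris-HCl, pH 7.5, and incubated for 2 h at 37°C. AMC release was read by fluorescence at 355 nm excitation and 460 nm emission.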

Oryctolagus cuniculus [7] = species: Oryctolagus cuniculus; assay: (§3) Inhibition of chymotrypsin like activity of rabbit 20S proteasome assessed as cleavage of Suc-LLVY-AMC substrate after 2 hrs by fluorogenic assay
Summary of the method: (§4)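 Purified rabbit 20S proteasome (35 ng) was incubated with 20 μM Suc-LLVY-AMC in 20 mM Tris-HCl, pH 7.5, with compound at various concentrations or solvent, for 2 h at 37°C. Fluorogenic substrate hydrolysis was then measured at 355 nm excitation and 460 nm emission.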

MDA-MB-231 [8] = assay: Inhibition of chymotrypsin like activity of 20S proteasome in human MDA-MB-231 cells lysates with high catechol-O-methyltransferase activity assessed as cleavage of Suc-LLVY-AMC substrate at 10 uM after 2 hrs by fluorogenic assay
Summary of the method: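 MDA-MB-231 cell extract (5.7 μg protein) incubated with test agent or solvent and 20 μM Suc-LLVY-AMC in 20 mM Tris–HCl pH 7.5 for 2 h at 37°C. Chymotrypsin-like activity read as AMC fluorescence (ex 355 nm, em 460 nm).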

Oryctolagus cuniculus [9] = species: Oryctolagus cuniculus; assay: Inhibition of chymotrypsin like activity of rabbit 20S proteasome assessed as cleavage of Suc-LLVY-AMC substrate at 50 uM after 2 hrs by fluorogenic assay; summary of the method: as §4
MDA-MB-231 [10] = assay: Inhibition of chymotrypsin like activity of 20S proteasome in human MDA-MB-231 cells lysates with high catechol-O-methyltransferase activity assessed as cleavage of Suc-LLVY-AMC substrate at 1 to 10 uM after 2 hrs by fluorogenic assay; assay type: cell-free; summary of the method: as §2
[11] = as §3; design: species or system Oryctolagus cuniculus; summary of the method: as §4
MDA-MB-231 [12] = assay: Inhibition of 20S proteasome in human MDA-MB-231 cells assessed as accumulation of proteasome substrate at 50 uM after 22 hrs by Western blot; assay type: cell-based
Summary of the method: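 Intact MDA-MB-231 cells were cultured in RPMI 1640 with 10% FBS and penicillin/streptomycin at 37°C and 5% CO2. They were treated with 50 μM compound for 22 h. Accumulation of ubiquitinated proteins, used as a measure of proteasome substrates, was then detected by Western blotting of cell lysates.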

O=C(O[C@@H]1Cc2c(O)cc(O)cc2O[C@@H]1c1cc(O)c(O)c(O)c1)c1cc(O)c(O)c(O)c1 (stereo in doubt; 1) [EPIGALOCATECHIN GALLATE]
IC50 [1]: 86 nM

CC(=O)Oc1cc(C(=O)O[C@H]2Cc3ccccc3C[C@H]2OC(=O)c2cc(OC(C)=O)c(OC(C)=O)c(OC(C)=O)c2)cc(OC(C)=O)c1OC(C)=O
growth inhibition (GI) (MDA-MB-231 [2]): Active | inhibition at 25 µM (MDA-MB-231 [2]): 48% | inhibition (MDA-MB-231 [3]): inactive | growth inhibition (GI) (MDA-MB-231 [4]): Active | growth inhibition (GI) (MDA-MB-231 [5]): 50%

O=C(O[C@@H]1Cc2c(O)cc(O)cc2O[C@@H]1c1cc(O)c(O)c(O)c1)c1cc(O)c(O)c(O)c1 (stereo in doubt; 1)
inhibition (MDA-MB-231 [6]): Active | inhibition (Oryctolagus cuniculus [7]): Active | inhibition (MDA-MB-231 [8]): 22%

CC(=O)Oc1cc(OC(C)=O)cc(C(=O)O[C@H]2Cc3ccccc3C[C@H]2OC(C)=O)c1
inhibition (MDA-MB-231 [3]): inactive

O=C(O[C@H]1Cc2ccccc2C[C@H]1O)c1cc(O)cc(O)c1
inhibition (Oryctolagus cuniculus [9]): inactive

O=C(O[C@@H]1Cc2c(O)cc(O)cc2O[C@@H]1c1cc(O)c(O)c(O)c1)c1cc(O)c(O)c(O)c1 (stereo in doubt; 3) [EPIGALOCATECHIN GALLATE]
IC50 [1]: 170 nM

O=C(O[C@H]1Cc2ccccc2C[C@H]1OC(=O)c1cc(O)cc(O)c1)c1cc(O)cc(O)c1
inhibition (MDA-MB-231 [10]): 18% | inhibition (MDA-MB-231 [6]): Active | IC50 [11]: 29000 nM

CC(=O)Oc1cc(C(=O)O[C@H]2Cc3ccccc3C[C@H]2OC(C)=O)cc(OC(C)=O)c1OC(C)=O
inhibition (MDA-MB-231 [3]): inactive

O=C(O[C@H]1Cc2ccccc2C[C@H]1O)c1cc(O)c(O)c(O)c1
inhibition (Oryctolagus cuniculus [9]): inactive

O=C(O[C@H]1Cc2ccccc2C[C@H]1OC(=O)c1cc(O)c(O)c(O)c1)c1cc(O)c(O)c(O)c1
IC50 [1]: 340 nM | inhibition (MDA-MB-231 [10]): 10% | inhibition (MDA-MB-231 [6]): Active | IC50 [11]: 19000 nM

CC(=O)Oc1cc(OC(C)=O)c2c(c1)O[C@H](c1cc(OC(C)=O)c(OC(C)=O)c(OC(C)=O)c1)[C@H](OC(=O)c1cc(OC(C)=O)c(OC(C)=O)c(OC(C)=O)c1)C2
inhibition at 25 µM (MDA-MB-231 [2]): 42% | inhibition (MDA-MB-231 [3]): inactive | growth inhibition (GI) (MDA-MB-231 [5]): 0%

CC(=O)Oc1cc(OC(C)=O)cc(C(=O)O[C@H]2Cc3ccccc3C[C@H]2OC(=O)c2cc(OC(C)=O)cc(OC(C)=O)c2)c1
growth inhibition (GI) (MDA-MB-231 [2]): Active | inhibition at 25 µM (MDA-MB-231 [2]): 69% | inhibition (MDA-MB-231 [3]): inactive | inhibition (MDA-MB-231 [12]): Active | growth inhibition (GI) (MDA-MB-231 [4]): Active | inhibition at 50 µM (MDA-MB-231 [4]; MDA-MB-231, 24 h, read-out: INH): 69%
